In brackets after ≈: the same amount, converted by molar mass.
Legend:
Liver microsome [1] = assay: Metabolic stability in rat liver microsomes assessed as compound remaining after 30 mins; assay type: ADME; details: 0.5 h
In short: (§1)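 One-point microsomal stability test: compound incubated 30 min with human, rat or mouse liver microsomes; percentage of parent remaining measured.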

[2] = Aqueous solubility of the compound at pH 2; assay type: physicochemical; details: buffer
Liver = assay: Metabolic stability in mouse liver microsomes assessed as compound remaining after 30 mins; assay type: ADME; details: 0.5 h; in short: as §1
[3] = Aqueous solubility of the compound at pH 6.5; assay type: physicochemical; details: buffer
Liver microsome [4] = assay: Metabolic stability in human liver microsomes assessed as compound remaining after 30 mins; assay type: ADME; details: 0.5 h; in short: as §1
Plasmodium falciparum [5] = assay: Antiplasmodial activity against Plasmodium falciparum K1 by [3H]hypoxanthine incorporation assay; assay type: functional, organism-based
In short: (§2)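 Modified [3H]-hypoxanthine incorporation assay on P. falciparum asexual cultures, chloroquine and artesunate as references in every run. IC50 values are means of ≥2 independent experiments; individual values mostly within 2-fold (maximum 3-fold).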

Plasmodium falciparum [6] = assay: Antiplasmodial activity against Plasmodium falciparum NF54 by [3H]hypoxanthine incorporation assay; assay type: functional, organism-based; in short: as §2
CHO = assay: Cytotoxicity against CHO cells; assay type: cell-based, Cricetulus griseus; details: chinese hamster
[7] = tested on: CHO cells (Cricetulus griseus); assay: Cytotoxicity against Chinese hamster CHO cells
[8] = Selectivity index, ratio of IC50 for CHO cells to IC50 for Plasmodium falciparum; assay type: toxicity, cell-based; details: hamster, read-out: Ratio IC50
[9] = tested on: CHO cells (Cricetulus griseus); assay: Selectivity index, ratio of IC50 for Chinese hamster CHO cells to IC50 for Plasmodium falciparum
[10] = biological target: Voltage-gated inwardly rectifying potassium channel KCNH2 (Homo sapiens, UniProt Q12809); assay: Inhibition of human ERG channel by patch clamp technique
Plasmodium berghei = assay: Antimalarial activity against Plasmodium berghei ANKA infected in mouse assessed as reduction in parasitemia at 50 mg/kg/day, po qd administered for 4 days relative to control; assay type: functional; set-up: Activity: scale not given: the % may be the effect or the level left
In short: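 Mice (n = 3) infected with GFP-transfected P. berghei ANKA; compound in HPMC suspension vehicle given orally once daily at 4, 24, 48 and 72 h after infection. Blood collected day 4 (96 h post-infection); parasitemia by flow cytometry (detection limit 0.1%). Activity = difference in mean % parasitemia between control and treated groups, as % of control.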

[11] = Plasma concentration in mouse infected with Plasmodium berghei ANKA at 50 mg/kg/day, po after 1 hr by HPLC analysis; assay type: ADME, organism-based; set-up: route oral
In short: (§3)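 P. berghei-infected mice dosed orally at 50 mg/kg daily for 4 days; blood sampled 1, 4 and 24 h after the first dose and analysed by HPLC for drug levels.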

[12] = Plasma concentration in mouse infected with Plasmodium berghei ANKA at 50 mg/kg/day, po after 4 hrs by HPLC analysis; assay type: ADME, organism-based; set-up: route oral; in short: as §3
[13] = Plasma concentration in mouse infected with Plasmodium berghei ANKA at 50 mg/kg/day, po after 24 hrs by HPLC analysis; assay type: ADME, organism-based; set-up: route oral; in short: as §3

Voltage-gated inwardly rectifying potassium channel KCNH2, sequence (Q12809 whole entry): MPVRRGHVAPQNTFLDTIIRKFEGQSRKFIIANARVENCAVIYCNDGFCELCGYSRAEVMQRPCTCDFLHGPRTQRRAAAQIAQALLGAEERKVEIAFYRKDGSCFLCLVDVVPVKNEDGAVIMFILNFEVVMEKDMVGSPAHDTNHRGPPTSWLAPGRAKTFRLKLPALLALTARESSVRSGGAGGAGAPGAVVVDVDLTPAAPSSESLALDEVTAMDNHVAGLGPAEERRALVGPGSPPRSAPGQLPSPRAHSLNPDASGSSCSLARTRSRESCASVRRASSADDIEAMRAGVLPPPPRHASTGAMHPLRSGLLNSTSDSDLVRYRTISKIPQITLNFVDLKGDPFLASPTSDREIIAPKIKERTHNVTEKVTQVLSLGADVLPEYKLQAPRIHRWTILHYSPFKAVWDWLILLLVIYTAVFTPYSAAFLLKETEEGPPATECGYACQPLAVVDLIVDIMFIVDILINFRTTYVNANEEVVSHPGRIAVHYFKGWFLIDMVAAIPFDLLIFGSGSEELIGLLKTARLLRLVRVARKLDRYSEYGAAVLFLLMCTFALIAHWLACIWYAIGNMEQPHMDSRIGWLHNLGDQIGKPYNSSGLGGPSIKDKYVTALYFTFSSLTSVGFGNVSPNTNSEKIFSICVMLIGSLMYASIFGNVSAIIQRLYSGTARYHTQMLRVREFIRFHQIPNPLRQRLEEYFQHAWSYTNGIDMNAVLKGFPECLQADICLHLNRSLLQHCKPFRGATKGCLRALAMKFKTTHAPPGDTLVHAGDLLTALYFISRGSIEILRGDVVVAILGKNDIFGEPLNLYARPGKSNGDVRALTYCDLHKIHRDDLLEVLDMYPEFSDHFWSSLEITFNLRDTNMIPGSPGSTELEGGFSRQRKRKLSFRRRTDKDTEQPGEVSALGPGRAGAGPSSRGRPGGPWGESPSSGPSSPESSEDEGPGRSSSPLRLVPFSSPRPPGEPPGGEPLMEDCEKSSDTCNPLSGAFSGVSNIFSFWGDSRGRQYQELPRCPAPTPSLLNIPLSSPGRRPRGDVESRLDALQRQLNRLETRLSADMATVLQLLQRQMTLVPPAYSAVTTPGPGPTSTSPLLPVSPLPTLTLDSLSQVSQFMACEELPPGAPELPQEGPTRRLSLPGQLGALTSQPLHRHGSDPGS

| SMILES | Stability (Liver microsome [1]) | solubility [2] [µM] | Stability (Liver) | solubility [3] [µM] | Stability (Liver microsome [4]) | IC50 (Plasmodium falciparum [5]) [nM] | IC50 (Plasmodium falciparum [6]) [nM] | Activity (CHO) | Activity [7] | selectivity ratio [8] | selectivity ratio [9] | IC50 [10] [nM] | Activity (Plasmodium berghei) [%] | MSD (Plasmodium berghei) [days] | concentration at 1 h [11] [nM] | concentration at 4 h [12] [nM] | concentration at 24 h [13] [nM] |
| --- | --- | --- | --- | --- | --- | --- | --- | --- | --- | --- | --- | --- | --- | --- | --- | --- | --- |
| CS(=O)(=O)c1ccc(-c2cnc3ccc(-c4cccc(C(=O)NCCO)c4)nn23)cc1 | Unstable | > 200 | Unstable | > 100 | Unstable |  |  |  |  |  |  |  |  |  |  |  |  |
| CS(=O)(=O)c1ccc(-c2cnc3ccc(-c4cncc(S(C)(=O)=O)c4)nn23)cc1 |  | < 5 |  | < 5 |  | 82 | 96 |  |  |  |  |  |  |  |  |  |  |
| CS(=O)(=O)c1ccc(-c2cnc3ccc(-c4cncc(C(F)(F)F)c4)nn23)cc1 |  | < 5 |  | < 5 |  |  | 1050 |  |  |  |  |  |  |  |  |  |  |
| CS(=O)(=O)c1ccc(-c2cnc3ccc(-c4ccnc(C(F)(F)F)c4)nn23)cc1 |  | 5.4 (≈ 2.26 µg/mL) |  | < 5 |  | 26 | 45 | Non-toxic | Non-toxic | > 1000 | > 1000 |  |  |  |  |  |  |
| CS(=O)(=O)c1ccc(-c2cnc3ccc(-c4cncc(N)c4)nn23)cc1 |  | 174 (≈ 63.6 µg/mL) |  | 15 (≈ 5.48 µg/mL) |  | 55 | 69 |  |  |  |  |  |  |  |  |  |  |
| CS(=O)(=O)c1cccc(-c2ccc3ncc(-c4ccc(S(C)(=O)=O)nc4)n3n2)c1 |  | < 5 |  | < 5 |  | 9.9 | 12 |  |  |  |  |  |  |  |  |  |  |
| CS(=O)(=O)c1cccc(-c2ccc3ncc(-c4cncc(S(C)(=O)=O)c4)n3n2)c1 |  | 16 (≈ 6.86 µg/mL) |  | < 5 |  | 42 | 58 |  |  |  |  |  |  |  |  |  |  |
| CS(=O)(=O)c1cccc(-c2ccc3ncc(-c4ccc(N)nc4)n3n2)c1 |  | 192 (≈ 70.2 µg/mL) |  | < 5 |  | 19 | 23 |  |  |  |  |  |  |  |  |  |  |
| CS(=O)(=O)c1cncc(-c2ccc3ncc(-c4ccc(S(C)(=O)=O)nc4)n3n2)c1 |  | 52 (≈ 22.3 µg/mL) |  | 13 (≈ 5.58 µg/mL) |  | 610 | 808 |  |  |  |  |  |  |  |  |  |  |
| CS(=O)(=O)c1cncc(-c2ccc3ncc(-c4cncc(S(C)(=O)=O)c4)n3n2)c1 |  | 183 (≈ 78.6 µg/mL) |  | 53 (≈ 22.8 µg/mL) |  | 473 | 636 |  |  |  |  |  |  |  |  |  |  |
| CS(=O)(=O)c1cncc(-c2ccc3ncc(-c4ccc(S(=O)(=O)C5CC5)cc4)n3n2)c1 |  | < 5 |  | < 5 |  | 484 | 662 |  |  |  |  |  |  |  |  |  |  |
| C[S+]([O-])c1cccc(-c2ccc3ncc(-c4ccc(S(C)(=O)=O)cc4)n3n2)c1 (stereo not given) | Unstable | 188 (≈ 77.4 µg/mL) | Unstable | 157 (≈ 64.6 µg/mL) | Unstable | 36 | 39 |  |  |  |  | 4000 | 99.8 | 14 | 590 | 490 |  |
| CS(=O)(=O)c1ccc(-c2cnc3ccc(-c4cccc(S(=O)(=O)CCO)c4)nn23)cc1 |  | 190 (≈ 86.9 µg/mL) |  | 8.6 (≈ 3.93 µg/mL) |  |  | 2.2 |  |  |  |  |  |  |  |  |  |  |
| CS(=O)(=O)c1ccc(-c2cnc3ccc(-c4cccc(S(=O)(=O)CCCN)c4)nn23)cc1 | Stable | > 200 | Stable | > 200 | Stable | 2.6 | 3 | Non-toxic | Non-toxic | > 1000 | > 1000 | > 33000 | <40 | 4 |  | < 10 | < 10 |
| CS(=O)(=O)c1ccc(-c2cnc3ccc(-c4cccc(C(=O)N5CCC(O)CC5)c4)nn23)cc1 | Stable | > 200 | Stable | 178 (≈ 84.8 µg/mL) | Stable |  | 6.5 |  |  |  |  |  |  |  |  |  |  |
| CS(=O)(=O)c1cccc(-c2ccc3ncc(-c4ccc(S(=O)(=O)N5CCNCC5)cc4)n3n2)c1 | Unstable | 166 (≈ 82.6 µg/mL) | Unstable | 162 (≈ 80.6 µg/mL) | Unstable | 8.8 | 14 |  |  |  |  |  |  |  |  |  |  |
| C[S+]([O-])c1ccc(-c2cnc3ccc(-c4cccc(S(C)(=O)=O)c4)nn23)cc1 (stereo not given) | Stable | 207 (≈ 85.2 µg/mL) | Stable | 98 (≈ 40.3 µg/mL) | Stable |  | 6.5 |  |  |  |  |  | 99.7 | 14 |  |  |  |
| CS(=O)(=O)c1cccc(-c2ccc3ncc(-c4ccc(C(=O)N5CCC(O)C5)cc4)n3n2)c1 (stereo not given) | Stable | 191 (≈ 88.3 µg/mL) | Stable | 177 (≈ 81.9 µg/mL) | Stable | 21 | 18 |  |  |  |  | > 33000 | <40 | 4 |  | < 10 | < 10 |
| CS(=O)(=O)c1cccc(-c2ccc3ncc(-c4ccc(S(=O)(=O)CCCN)cc4)n3n2)c1 | Stable | > 200 | Stable | 180 (≈ 84.7 µg/mL) | Stable | 9.4 | 11 | Non-toxic | Non-toxic | > 1000 | > 1000 |  |  |  |  |  |  |
| C[S+]([O-])c1cccc(-c2ccc3ncc(-c4ccc(C(N)=O)cc4)n3n2)c1 (stereo not given) |  | 112 (≈ 42.2 µg/mL) |  | < 5 |  |  | 103 |  |  |  |  |  |  |  |  |  |  |
| C[S+]([O-])c1ccc(-c2cnc3ccc(-c4cccc([S+](C)[O-])c4)nn23)cc1 (stereo not given) | Unstable | 205 (≈ 81.1 µg/mL) | Unstable | 192 (≈ 75.9 µg/mL) | Unstable | 30 | 35 |  |  |  |  | 12000 | 99.8 | 25 | 2440 | 760 |  |
| CS(=O)(=O)c1cncc(-c2cnc3ccc(-c4cccc(S(=O)(=O)C5CC5)c4)nn23)c1 |  | 18 (≈ 8.18 µg/mL) |  | < 5 |  | 31 | 37 |  |  |  |  |  |  |  |  |  |  |
| CS(=O)(=O)c1ccc(-c2cnc3ccc(-c4cccc(S(=O)(=O)C5CC5)c4)nn23)cn1 |  | < 5 |  | < 5 |  | 2 | 3.3 |  |  |  |  |  |  |  |  |  |  |
| O=S(=O)(c1cccc(-c2ccc3ncc(-c4ccc(-c5nnn[nH]5)cc4)n3n2)c1)C1CC1 |  | < 5 |  | 183 (≈ 81.2 µg/mL) |  | 25 | 43 |  |  |  |  | > 33000 | <40 | 4 |  |  |  |
| NC(=O)c1ccc(-c2cnc3ccc(-c4cccc(S(=O)(=O)C5CC5)c4)nn23)cc1 |  | 6.3 (≈ 2.64 µg/mL) |  | < 5 |  | 1.2 | 1.5 | Non-toxic | Non-toxic | > 1000 | > 1000 |  |  |  |  |  |  |
| CS(=O)(=O)c1cccc(-c2ccc3ncc(-c4ccc(C(=O)N5CCNCC5)cc4)n3n2)c1 | Stable |  | Stable |  | Stable |  |  |  |  |  |  |  | <40 | 4 |  |  |  |
| CS(=O)(=O)c1cccc(-c2ccc3ncc(-c4ccc(C(=O)O)cc4)n3n2)c1 |  |  |  |  |  |  |  | Non-toxic | Non-toxic | > 1000 | > 1000 |  |  |  |  |  |  |
